Assay [1] concerns Rattus norvegicus. As to the kind of experiment: The compound was evaluated for the anticonflict behavior in male wistar rats as rate of responses (timeout) following dose of 40 mg/kg po. It is filed as functional. The essentials: (§1)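 Male Wistar rats on 23-h food deprivation, water ad libitum, trained to lever-press for food on continuous reinforcement until stable. Compound or vehicle given orally in randomized sequence 60 min before testing. Responses/min were recorded in reward, timeout and conflict components. Differences from control were tested by Wilcoxon test.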

Assay [2] concerns Rattus norvegicus. As to the kind of experiment: The compound was evaluated for the anticonflict behavior in male wistar rats as rate of responses (conflic) following dose of 20 mg/kg po. It is filed as functional. Set-up: unit: responses/min. The essentials:
as §1

Assay [3] concerns Rattus norvegicus. As to the kind of experiment: The compound was evaluated for the anticonflict behavior in male wistar rats as rate of responses (conflict) following dose of 40 mg/kg po. The format is functional. In short, it runs like this:
as §1

For assay [4], the species on record is Rattus norvegicus. As to the kind of experiment: compound behavior in rat. The format is functional. On the set-up: unit not given here. In short, it runs like this: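 Olac-Wistar rats (180-190 g), eight per group, dosed orally, front paws placed on a 1.5-cm rod 7 cm above the table. Tested at 0.5, 1, 1.5, 2, 3, 4 and 5 h, up to 20 min hold. Each animal's maximum score (0-5 by time held) was summed, giving a group maximum of 40.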

Assay [5] deals with Rattus norvegicus. In words: The compound was evaluated for the anticonflict behavior in male wistar rats as rate of responses (timeout) following dose of 20 mg/kg po. The format is functional. Set-up: unit: responses/min. In short, it runs like this:
as §1

The subject of assay [6] is Rattus norvegicus. In words: Compound administered perorally was evaluated for the conditioned avoidance response in rats. It is filed as functional. In short, it runs like this: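 Olac-Wistar rats (120-130 g) trained to cross a shuttle box on a 5-s buzzer, with mild shock if no response within 1 s after it ends. Only high-responders used. Groups of five were dosed orally in water or 0.5% carboxymethylcellulose 1 h 50 min before testing. After 10-min habituation they were tested 20 min. Blockade = shocks as % of stimuli presented.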

The subject of assay [7] is Rattus norvegicus. As to the kind of experiment: The compound was evaluated for the anticonflict behavior in male wistar rats as rate of responses (reward) following dose of 10 mg/kg po. The format is functional. Set-up: unit: responses/min. In short, it runs like this: as §1
For assay [8], the target named is D(2) dopamine receptor (Bos taurus) (UniProt P20288). As to the kind of experiment: Inhibition of [3H]spiperone binding to dopamine receptor D2 from calf caudate.
For assay [9], the system named is Rattus norvegicus. As to the kind of experiment: The compound was evaluated for the anticonflict behavior in male wistar rats as rate of responses (timeout) following dose of 0 mg/kg po. The format is functional. The essentials:
as §1

Assay [10] has as its system Mus musculus. In words: Compound administered perorally was evaluated for the hypothermia (rectal temperature) in mice. It is filed as functional. The essentials: (§2)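 Groups of three CFW mice (21-23 g) received oral compound in water or 0.5% carboxymethylcellulose. Rectal temperature was taken at 0.25, 2.5 and 5.0 h. Mean change from the group's initial mean was summed over the three times. Hypothermia scored if the summed reduction was >4 °C.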

Assay [11] relates to Rattus norvegicus. As to the kind of experiment: The compound was evaluated for the anticonflict behavior in male wistar rats as rate of responses (conflict) following dose of 5.0 mg/kg po. Set-up: unit: responses/min. It is filed as functional. The essentials: as §1
Assay [12] has as its system Rattus norvegicus. In words: The compound was evaluated for the anticonflict behavior in male wistar rats as rate of responses (reward) following dose of 0 mg/kg po. It is filed as functional. On the set-up: unit: responses/min. In short, it runs like this:
as §1

The test system of assay [13] is Rattus norvegicus. In words: The compound was evaluated for the anticonflict behavior in male wistar rats as rate of responses (timeout) following dose of 5.0 mg/kg po. The format is functional. Set-up: unit: responses/min. In short, it runs like this:
as §1

In assay [14] the test system is Rattus norvegicus. In words: The compound was evaluated for the anticonflict behavior in male wistar rats as rate of responses (reward) following dose of 20 mg/kg po. The format is functional. On the set-up: unit: responses/min. In short, it runs like this: as §1
In assay [15] the target is Muscarinic acetylcholine receptor. In words: Inhibition of [3H]QNB binding to muscarinic cholinergic receptor from male Olac rat brain.
The subject of assay [16] is Rattus norvegicus. As to the kind of experiment: The compound was evaluated for the anticonflict behavior in male wistar rats as rate of responses (conflict) following dose of 10 mg/kg po. It is filed as functional. Set-up: unit: responses/min. In short, it runs like this:
as §1

Assay [17] concerns Rattus norvegicus. As to the kind of experiment: The compound was evaluated for the anticonflict behavior in male wistar rats as rate of responses (conflict) following dose of 0 mg/kg po. It is filed as functional. Set-up: unit: responses/min. In short, it runs like this: as §1
Assay [18] concerns Mus musculus. As to the kind of experiment: Compound administered perorally was evaluated for the dose below which no catalepsy was observed at any time period. It is filed as functional. The essentials:
(§3)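 CFW mice (21-23 g), three per group, dosed orally in water or 0.5% carboxymethylcellulose. Checked at 0.25, 2.5 and 5.0 h for holding one hind limb on a 2-cm rubber bung and staying on a vertical grid, judged against a control by a trained observer.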

In assay [19] the test system is Rattus norvegicus. As to the kind of experiment: Rotarod response in rat to assess muscular incoordination (following p.o. dosing). It is filed as functional. In short, it runs like this: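 Male Olac-Wistar rats (140-150 g), five per group, fed ad libitum, dosed orally. Tested 1 and 2 h later on a horizontal rod (2 rpm, 32 mm diameter), maximum 30 s. Mean time compared with vehicle controls by Mann-Whitney U test, significant at p < 0.05.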
On the technique in general: In the rotarod test animals must keep their balance on a rotating rod.

Assay [20] relates to Rattus norvegicus. In words: The compound was evaluated for the anticonflict behavior in male wistar rats as rate of responses (timeout) following dose of 10 mg/kg po. It is filed as functional. On the set-up: unit: responses/min. The essentials: as §1
Assay [21] deals with Rattus norvegicus. As to the kind of experiment: The compound was evaluated for the anticonflict behavior in male wistar rats as rate of responses (reward) following dose of 40 mg/kg po. The format is functional. In short, it runs like this: as §1
Assay [22] concerns Rattus norvegicus. In words: The compound was evaluated for the anticonflict behavior in male wistar rats as rate of responses (reward) following dose of 5.0 mg/kg po. On the set-up: unit: responses/min. It is filed as functional. The essentials: as §1
In assay [23] the test system is Rattus norvegicus. As to the kind of experiment: Compound administered perorally was evaluated for the conditioned avoidance response in rats.
Assay [24] relates to Mus musculus. In words: Dose below which no catalepsy was observed at any time period (following p.o. dosing). It is filed as functional. The essentials:
as §3

In assay [25] the test system is Mus musculus. In words: Compound administered perorally was evaluated for the hypothermia (rectal temperature ) in mice. The format is functional. In short, it runs like this: as §2

Consider two compounds from ChEMBL document CHEMBL1124378, “Synthesis and pharmacological evaluation of a series of 4-piperazinylpyrazolo[3,4-b]- and -[4,3-b][1,5]benzodiazepines as potential anxiolytics” (J Med Chem, 1989).

Turning to `CN1CCN(C2=Nc3cc(F)ccc3Nc3nn(C)cc32)CC1`, the Activity in the assay on Rattus norvegicus [1] is listed as 15.4; in the assay with Rattus norvegicus [2] it was 6.9; with Rattus norvegicus [3] it was 10.1; in the assay filed under Rattus norvegicus [4], over 100; in the assay on Rattus norvegicus [5], 15.4; in the assay with Rattus norvegicus [7], 42.1. The Activity in the assay with Rattus norvegicus [9] was 5.4; in the assay with Rattus norvegicus [11], 3.9; in the assay with Rattus norvegicus [12] it was 47.3; with Rattus norvegicus [13] it was 5.7; in the assay with Rattus norvegicus [14] it was 45.9; with Rattus norvegicus [16], 9.6. The Activity amounted to 3 in the assay on Rattus norvegicus [17], 7.4 in the assay with Rattus norvegicus [20], 48.3 in the assay with Rattus norvegicus [21] and 45.1 in the assay on Rattus norvegicus [22]. Moreover, the ED in the assay with Rattus norvegicus [6] was 100 mg/kg; with Rattus norvegicus [19], over 20 mg/kg. Moreover, the IC50 (as a rule, the concentration that inhibits the measured activity by half) in assay [8] worked out at 2.6 µM; in assay [15] it was 150 µM. Moreover, the EDmin was 1.6 mg/kg with Mus musculus [10] and 50 mg/kg with Mus musculus [18].
Take `CN1CCN(C2=Nc3cc(F)ccc3Nc3c2cnn3C)CC1`: the ED with Rattus norvegicus [23] and with Rattus norvegicus [19] was over 50 mg/kg throughout. The EDmin was over 200 mg/kg with Mus musculus [24] and 100 mg/kg in the assay on Mus musculus [25].
